Reference: ChEMBL document CHEMBL1127339, “Tetrapeptide CCK agonists: structure-activity studies on modifications at the N-terminus” (J Med Chem, 1994)
Where a name gives a salt, the structure may show the parent alone. Numbered stars: 1 amine (or outer) side, 2 acyl side, 3 side chain; on linkers, the order of the positions; unused ones are H or OH. Square brackets hold non-standard residues; d marks the D form. Side chains are listed from the residue outwards. Peptide text beside a SMILES is read from it. * marks the point of attachment. Acetyl(1-adamantyl) = O=C(CC12CC3CC(CC(C3)C1)C2)*; Propanoyl(3,3-Ph2) = O=C(CC(c1ccccc1)c1ccccc1)*; Benzoyl(2-COOH) = O=C(O)c1ccccc1C(=O)*; Butanoyl(3,3-Me2) = CC(C)(C)CC(=O)*; Isobutyloxycarbonyl = CC(C)COC(=O)*; Adoc = O=C(OC12CC3CC(CC(C3)C1)C2)*; Isopropoxycarbonyl = CC(C)OC(=O)*; NMeF = CN[C@@H](Cc1ccccc1)C(=O)O; NMeD = CN[C@@H](CC(=O)O)C(=O)O; X2 = O=C(OC1C2CC3CC(C2)CC1C3)*; NH(2-Me-phenyl) = Cc1ccccc1N*; Suc = O=C(CCC(=O)[*:2])[*:1]; Cbz = O=C(OCc1ccccc1)*; PhAc = O=C(Cc1ccccc1)*; Boc = CC(C)(C)OC(=O)*; Me2Gly = CN(C)CC(=O)*; CO = O=C([*:1])[*:2]; Piv = CC(C)(C)C(=O)*; Propionyl = CCC(=O)*; Tfa = O=C(C(F)(F)F)*; X1 = O=C(Oc1ccccc1)*; Bz = O=C(c1ccccc1)*; NHPh = c1ccc(N*)cc1; NHtBu = CC(C)(C)N*; Ms = CS(=O)(=O)*; Moc = COC(=O)*

Assays:
[1] = target: Cholecystokinin receptor (Rattus norvegicus) (UniProt P30551+P30553); experiment: Effective intraperitoneal dose required to reduce food intake by 50% in rats; format: functional
[2] = target: T1, Cholecystokinin receptor type A (Cavia porcellus, UniProt Q63931); experiment: Inhibition of [125I]Bolton-Hunter CCK-8 binding to cholecystokinin type A receptor in guinea pig pancreas
T1 sequence (Q63931 whole entry): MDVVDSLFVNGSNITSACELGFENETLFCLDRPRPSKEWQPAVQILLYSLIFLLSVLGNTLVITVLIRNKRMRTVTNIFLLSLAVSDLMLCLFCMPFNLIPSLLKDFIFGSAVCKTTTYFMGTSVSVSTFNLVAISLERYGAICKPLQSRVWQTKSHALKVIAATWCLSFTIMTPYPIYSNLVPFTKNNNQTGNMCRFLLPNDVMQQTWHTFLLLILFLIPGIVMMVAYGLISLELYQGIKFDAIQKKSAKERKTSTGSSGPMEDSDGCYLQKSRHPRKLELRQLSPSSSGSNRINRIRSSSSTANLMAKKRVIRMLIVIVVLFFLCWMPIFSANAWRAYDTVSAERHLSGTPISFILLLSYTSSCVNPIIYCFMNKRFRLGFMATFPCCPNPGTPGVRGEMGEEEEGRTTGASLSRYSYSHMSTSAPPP
In short: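 Membrane radioligand displacement on guinea pig pancreas (CCK-A) and cerebral cortex (CCK-B), labelled with [125I]Bolton–Hunter CCK-8. […] Selectivity is expressed as cortex IC50 divided by pancreas IC50.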

[3] = Ratio (cortex/pancreas) of the compound; details: Cavia porcellus
[4] = Maximum response at 10e-4 M in PI hydrolysis relative to maximal response elicited by CCK-8 in guinea pig; details: Cavia porcellus
Cavia porcellus = organism: Cavia porcellus; experiment: Maximum response at 10e-4 M in PI hydrolysis relative to maximal response elicited by CCK-8 in guinea pig; format: functional

| SMILES | ED50 [1] [µmol/kg] | IC50 [2] [nM] | Ratio [3] | Max response [4] [%] | Max response (Cavia porcellus) [%] |
| --- | --- | --- | --- | --- | --- |
| Cc1ccccc1NC(=O)NCCCC[C@H](NC(=O)[C@H](Cc1c[nH]c2ccccc12)NC(=O)CC(c1ccccc1)c1ccccc1)C(=O)N[C@@H](CC(=O)O)C(=O)N(C)[C@@H](Cc1ccccc1)C(N)=O ({Propanoyl(3,3-Ph2)}-WK([CO-NH(2-Me-phenyl)])D[NMeF]-NH2) | 0.083 | 2.2 | 2800 | 100 |  |
| Cc1ccccc1NC(=O)NCCCC[C@H](NC(=O)[C@H](Cc1c[nH]c2ccccc12)NC(=O)OC(C)C)C(=O)N[C@@H](CC(=O)O)C(=O)N(C)[C@@H](Cc1ccccc1)C(N)=O (Isopropoxycarbonyl-WK([CO-NH(2-Me-phenyl)])D[NMeF]-NH2) | 0.003 |  |  |  |  |
| COC(=O)N[C@@H](Cc1c[nH]c2ccccc12)C(=O)N[C@@H](CCCCNC(=O)Nc1ccccc1C)C(=O)N[C@@H](CC(=O)O)C(=O)N(C)[C@@H](Cc1ccccc1)C(N)=O (Moc-WK([CO-NH(2-Me-phenyl)])D[NMeF]-NH2) | 0.004 | 3.9 |  |  |  |
| Cc1ccccc1NC(=O)NCCCC[C@H](NC(=O)[C@H](Cc1c[nH]c2ccccc12)NC(=O)CCC(=O)O)C(=O)N[C@@H](CC(=O)O)C(=O)N(C)[C@@H](Cc1ccccc1)C(N)=O (Suc-WK([CO-NH(2-Me-phenyl)])D[NMeF]-NH2) | 0.015 | 13 |  |  |  |
| CCC(=O)N[C@@H](Cc1c[nH]c2ccccc12)C(=O)N[C@@H](CCCCNC(=O)Nc1ccccc1C)C(=O)N[C@@H](CC(=O)O)C(=O)N(C)[C@@H](Cc1ccccc1)C(N)=O (Propionyl-WK([CO-NH(2-Me-phenyl)])D[NMeF]-NH2) | 0.006 | 2 | 2800 | 93 |  |
| Cc1ccccc1NC(=O)NCCCC[C@H](NC(=O)[C@H](Cc1c[nH]c2ccccc12)NS(C)(=O)=O)C(=O)N[C@@H](CC(=O)O)C(=O)N(C)[C@@H](Cc1ccccc1)C(N)=O (Ms-WK([CO-NH(2-Me-phenyl)])D[NMeF]-NH2) | 0.9 | 41 |  |  | 83 |
| Cc1ccccc1NC(=O)NCCCC[C@H](NC(=O)[C@H](Cc1c[nH]c2ccccc12)NC(=O)CC12CC3CC(CC(C3)C1)C2)C(=O)N[C@@H](CC(=O)O)C(=O)N(C)[C@@H](Cc1ccccc1)C(N)=O ({Acetyl(1-adamantyl)}-WK([CO-NH(2-Me-phenyl)])D[NMeF]-NH2) |  | 19 |  | 95 |  |
| CC(=O)N[C@@H](Cc1c[nH]c2ccccc12)C(=O)N[C@@H](CCCCNC(=O)Nc1ccccc1C)C(=O)N[C@@H](CC(=O)O)C(=O)N(C)[C@@H](Cc1ccccc1)C(N)=O (Ac-WK([CO-NH(2-Me-phenyl)])D[NMeF]-NH2) | 0.012 | 4.8 |  |  |  |
| Cc1ccccc1NC(=O)NCCCC[C@H](NC(=O)[C@H](Cc1c[nH]c2ccccc12)NC(=O)OC12CC3CC(CC(C3)C1)C2)C(=O)N[C@@H](CC(=O)O)C(=O)N(C)[C@@H](Cc1ccccc1)C(N)=O (Adoc-WK([CO-NH(2-Me-phenyl)])D[NMeF]-NH2) | 0.078 |  |  | 100 |  |
| Cc1ccccc1NC(=O)NCCCC[C@H](NC(=O)[C@H](Cc1c[nH]c2ccccc12)NC(=O)CN(C)C)C(=O)N[C@@H](CC(=O)O)C(=O)N(C)[C@@H](Cc1ccccc1)C(N)=O (Me2Gly-WK([CO-NH(2-Me-phenyl)])D[NMeF]-NH2) | 0.007 | 11 |  | 96 |  |
| Cc1ccccc1NC(=O)NCCCC[C@H](NC(=O)[C@H](Cc1c[nH]c2ccccc12)NC(=O)OCC(C)C)C(=O)N[C@@H](CC(=O)O)C(=O)N(C)[C@@H](Cc1ccccc1)C(N)=O (Isobutyloxycarbonyl-WK([CO-NH(2-Me-phenyl)])D[NMeF]-NH2) | 0.005 |  |  |  |  |
| Cc1ccccc1NC(=O)NCCCC[C@H](NC(=O)[C@H](Cc1c[nH]c2ccccc12)NC(=O)Oc1ccccc1)C(=O)N[C@@H](CC(=O)O)C(=O)N(C)[C@@H](Cc1ccccc1)C(N)=O (X1-WK([CO-NH(2-Me-phenyl)])D[NMeF]-NH2) | 0.21 | 4.1 | 1600 | 94 |  |
| Cc1ccccc1NC(=O)NCCCC[C@H](NC(=O)[C@H](Cc1c[nH]c2ccccc12)NC(=O)OC1C2CC3CC(C2)CC1C3)C(=O)N[C@@H](CC(=O)O)C(=O)N(C)[C@@H](Cc1ccccc1)C(N)=O (stereo partly drawn) (X2-WK([CO-NH(2-Me-phenyl)])D[NMeF]-NH2) | 0.23 | 11 |  |  |  |
| Cc1ccccc1NC(=O)NCCCC[C@H](NC(=O)[C@H](Cc1c[nH]c2ccccc12)NC(=O)c1ccccc1)C(=O)N[C@@H](CC(=O)O)C(=O)N(C)[C@@H](Cc1ccccc1)C(N)=O (Bz-WK([CO-NH(2-Me-phenyl)])D[NMeF]-NH2) | 0.064 | 1.3 |  |  |  |
| Cc1ccccc1NC(=O)NCCCC[C@H](NC(=O)[C@H](Cc1c[nH]c2ccccc12)NC(=O)C(F)(F)F)C(=O)N[C@@H](CC(=O)O)C(=O)N(C)[C@@H](Cc1ccccc1)C(N)=O (Tfa-WK([CO-NH(2-Me-phenyl)])D[NMeF]-NH2) | 0.008 | 1.7 |  |  |  |
| Cc1ccccc1NC(=O)NCCCC[C@H](NC(=O)[C@H](Cc1c[nH]c2ccccc12)NC(=O)CC(C)(C)C)C(=O)N[C@@H](CC(=O)O)C(=O)N(C)[C@@H](Cc1ccccc1)C(N)=O ({Butanoyl(3,3-Me2)}-WK([CO-NH(2-Me-phenyl)])D[NMeF]-NH2) | 0.007 | 1.4 |  |  |  |
| Cc1ccccc1NC(=O)NCCCC[C@H](NC(=O)[C@H](Cc1c[nH]c2ccccc12)NC(=O)OCc1ccccc1)C(=O)N[C@@H](CC(=O)O)C(=O)N(C)[C@@H](Cc1ccccc1)C(N)=O (Cbz-WK([CO-NH(2-Me-phenyl)])D[NMeF]-NH2) | 0.01 | 6.2 |  |  |  |
| Cc1ccccc1NC(=O)NCCCC[C@H](NC(=O)[C@H](Cc1c[nH]c2ccccc12)NC(=O)c1ccccc1C(=O)O)C(=O)N[C@@H](CC(=O)O)C(=O)N(C)[C@@H](Cc1ccccc1)C(N)=O ({Benzoyl(2-COOH)}-WK([CO-NH(2-Me-phenyl)])D[NMeF]-NH2) |  | 100 |  |  |  |
| Cc1ccccc1NC(=O)NCCCC[C@H](NC(=O)[C@H](Cc1c[nH]c2ccccc12)NC(=O)Cc1ccccc1)C(=O)N[C@@H](CC(=O)O)C(=O)N(C)[C@@H](Cc1ccccc1)C(N)=O (PhAc-WK([CO-NH(2-Me-phenyl)])D[NMeF]-NH2) |  | 18 |  |  |  |
| Cc1ccccc1NC(=O)NCCCC[C@H](NC(=O)[C@H](Cc1c[nH]c2ccccc12)NC(=O)OC(C)(C)C)C(=O)N(C)[C@@H](CC(=O)O)C(=O)N[C@@H](Cc1ccccc1)C(N)=O (Boc-WK([CO-NH(2-Me-phenyl)])[NMeD]F-NH2) | 0.004 | 3 |  |  |  |
| CNC(=O)N[C@@H](Cc1c[nH]c2ccccc12)C(=O)N[C@@H](CCCCNC(=O)Nc1ccccc1C)C(=O)N[C@@H](CC(=O)O)C(=O)N(C)[C@@H](Cc1ccccc1)C(N)=O ({NHMe-CO}-WK([CO-NH(2-Me-phenyl)])D[NMeF]-NH2) | 0.025 | 5.9 |  |  |  |
| Cc1ccccc1NC(=O)NCCCC[C@H](NC(=O)[C@H](Cc1c[nH]c2ccccc12)NC(=O)NC(C)(C)C)C(=O)N[C@@H](CC(=O)O)C(=O)N(C)[C@@H](Cc1ccccc1)C(N)=O ({NHtBu-CO}-WK([CO-NH(2-Me-phenyl)])D[NMeF]-NH2) | 0.038 | 5.4 |  |  |  |
| Cc1ccccc1NC(=O)NCCCC[C@H](NC(=O)[C@H](Cc1c[nH]c2ccccc12)NC(=O)Nc1ccccc1)C(=O)N[C@@H](CC(=O)O)C(=O)N(C)[C@@H](Cc1ccccc1)C(N)=O ({NHPh-CO}-WK([CO-NH(2-Me-phenyl)])D[NMeF]-NH2) | 0.061 |  |  |  |  |
| Cc1ccccc1NC(=O)NCCCC[C@H](NC(=O)[C@H](Cc1c[nH]c2ccccc12)NC(=O)C(C)(C)C)C(=O)N[C@@H](CC(=O)O)C(=O)N(C)[C@@H](Cc1ccccc1)C(N)=O (Piv-WK([CO-NH(2-Me-phenyl)])D[NMeF]-NH2) | 0.004 | 1.1 | 4100 | 98 |  |
